High-throughput results (PubChem)
This is a sample that favours compounds with a hit; in the whole collection about 1.4% have one here.
NR2E3 ag-1 = inhibitors of NR2E3-RetCOR corepressor binding, primary screen, NR2E3 agonist project, biochemical, TR-FRET, GST-NR2E3, biotin-RetCOR; Photoreceptor-specific nuclear receptor (Homo sapiens), Q9Y5X4; 1536-well; inhibition of corepressor binding, % at 4.78 µM; 320,000 compounds, 0.12% hits; AID 2300, 2010;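 active = percent inhibition above the cutoff of mean plus 3 SD of all tested compounds, set per screening campaign, cut at about 20% in these data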;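 also: 0% = DMSO wells and 100% = biotin wells as full block of FRET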
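Test system – NR2E3–RetCOR corepressor complex · Quantity – NR2E3 fusion 1.35 nM · Buffer or medium – Tris pH 7.5 · Incubation – Compound–protein incubation for 5 h at 4 °C · Technique – TR-FRET, Eu(K)-anti-GST donor, streptavidin-D2 acceptor, ex 340, em 617/671 nm · Evaluation – percent inhibition of 671/617 nm emission ratio versus biotin and DMSO controls · Plate – 1536-well format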
NR1D1 modulator = modulators of Rev-erb alpha DNA binding, primary screen, biochemical, FITC-DNA, fluorescence polarization, uHTS; Nuclear receptor subfamily 1 group D member 1 (Homo sapiens), P20393; Rev-erbα–FITC-DNA binding, 90 min; activity, % at 10 µM; 370,000 compounds, 0.79% hits; AID 1259318, 2017;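 active = activity above about 14%, limit read from the data; passing the limit was not always enough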;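 also: 0% = DMSO wells with 35 nM protein and 100% = DMSO wells with 750 nM protein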
Target sequence (P20393 whole entry, looked up): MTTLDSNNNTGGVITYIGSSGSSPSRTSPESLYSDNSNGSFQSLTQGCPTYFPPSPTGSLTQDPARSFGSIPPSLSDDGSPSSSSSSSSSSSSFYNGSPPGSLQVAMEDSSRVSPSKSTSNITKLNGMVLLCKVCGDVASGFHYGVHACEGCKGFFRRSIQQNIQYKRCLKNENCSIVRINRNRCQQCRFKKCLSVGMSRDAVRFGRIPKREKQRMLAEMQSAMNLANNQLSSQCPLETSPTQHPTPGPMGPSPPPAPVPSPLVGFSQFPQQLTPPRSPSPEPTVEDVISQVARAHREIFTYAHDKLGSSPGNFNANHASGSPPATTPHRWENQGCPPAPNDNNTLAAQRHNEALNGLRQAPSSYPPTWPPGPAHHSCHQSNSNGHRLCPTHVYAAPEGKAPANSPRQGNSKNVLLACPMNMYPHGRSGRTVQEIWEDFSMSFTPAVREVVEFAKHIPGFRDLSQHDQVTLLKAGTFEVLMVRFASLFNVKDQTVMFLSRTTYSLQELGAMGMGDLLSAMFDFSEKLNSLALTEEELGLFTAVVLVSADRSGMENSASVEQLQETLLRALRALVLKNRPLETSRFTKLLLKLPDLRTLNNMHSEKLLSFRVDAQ
NR2E3 ag-2 = NR2E3 agonists in two-hybrid cells, primary screen, cell-based, luminescence, CHO-S, Gal4-NCOR/VP16-NR2E3. Photoreceptor-specific nuclear receptor (Homo sapiens), Q9Y5X4. luciferase. inhibition of corepressor binding, % at 3.98 µM. 360,000 compounds, 0.35% hits. AID 602229, 2012;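 active = inhibition above the mean of all tested compounds plus 3 SD, cut at about 70% in these data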;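 also: 0% = DMSO with NR2E3 transfected cells and 100% = cells lacking NR2E3 construct; higher means lower luciferase signal from less NR2E3 corepressor binding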
PG9 Ab binder = binders of HIV-1 gp120 antibody PG9, primary screen, biochemical, TR-FRET; AID 624416, 2012; 360,000 compounds, 0.43% hits; TR-FRET gp120-PG9 antibody binding; inhibition, % at 6.7 µM; HIV-1 gp120 / PG9 antibody interaction; in the data active = inhibition above about 8.5%
Starred values were filed as active, the others as inactive; · = no result shown; ! = not confirmed by another sample.

SMILES | NR2E3 ag-1 | NR1D1 modulator | NR2E3 ag-2 | PG9 Ab binder
C=C1C(=O)C=C2CN(C(=O)c3ccccc3)[C@@](Cc3ccc(F)cc3)(C(=O)OC)[C@@H]12 | 0.4 | · | 71.9* | ·
CCOC(=O)[C@@]12CN(C(=O)OC(C)(C)C)CC=C1N(Cc1ccc(OC)cc1)C(=O)[C@H]2CC(=O)N1CCC(c2ccccc2)CC1 | · | -1.8 | · | ·
Cc1ccc(NC2=C/C(=N\S(=O)(=O)c3cccs3)c3ccccc3C2=O)c(C)c1 | 6.9 | · | 108.3* | ·
Cc1c(C)c2c(c(C)c1OC(=O)CCC(=O)O)CC[C@@](C)(CCC[C@H](C)CCC[C@H](C)CCCC(C)C)O2 | · | -3.3 | · | ·
COc1ccc(C2CC(O)(c3ccccc3)Oc3cc(OC)c(OC)c(OC)c32)cc1 (stereo not drawn) | 2.0 | -1.9 | 4.3 | -1.6
O=C(Nc1cccc(Cl)c1)Nc1nnc(-c2ccncc2)s1 | 0.1 | -21.6 | 89.2* | -0.4
COc1ccc(-c2cc3c(=O)n(CC(=O)NCCCN4CCC(Cc5ccccc5)CC4)ncn3n2)cc1 | 2.9 | 5.5 | -0.5 | -1.0
Cc1ccc(C(=O)Nc2ccccc2C(=O)N2CC(C)OC(C)C2)cc1 (stereo not drawn) | · | 7.8 | 10.5 | 0.8
C=C(c1ccccc1OCc1cccc(Cl)c1)n1ccnc1 | · | -0.7 | · | ·
Cc1nn(C)c(C)c1S(=O)(=O)N(CC(=O)Nc1ccc2c(c1)OCO2)c1ccc(C(C)C)cc1 | -1.6 | -4.8 | 29.1 | 14.1*
CCOC(=O)N1CCC(NC(=O)CCC(=O)N2CCOc3ccccc32)CC1 | 2.5 | -8.1 | -1.3 | 15.3*
O=C(Cn1cnc2ccccc2c1=O)Nc1ccc2c(c1)OCO2 | 4.9 | -0.2 | -49.8 | 0.1
COc1ccc(/C=C\C(=O)O[C@@H]2C(O)C(O[C@@H]3OC(C)[C@H](O[C@@H]4OCC(O[C@H]5O[C@H](CO)[C@@H](O)C(O)C5O)C(O)C4O)C(O)C3O)[C@H](OC(=O)[C@]34CCC(C)(C)C[C@@H]3C3=CCC5[C@@]6(C)CC(O)C(O[C@@H]7OC(CO)C(O)[C@H](O)[C@H]7O)[C@@](C)(C(=O)O)C6CC[C@@]5(C)[C@]3(CO)CC4)O[C@H]2C)cc1 (stereo partly drawn) | · | · | 96.5* | ·
COC(=O)c1ccc(Nc2cc(C)nc(-c3ccccc3O)n2)cc1 | 1.4 | 24.8 | -20.1 | 44.5*
CN[C@@H]1C(OC2[C@H](O[C@H]3[C@H](O)[C@@H](O)[C@H](N=C(N)N)[C@@H](O)[C@@H]3N=C(N)N)O[C@H](C)[C@]2(O)CO)O[C@@H](CO)C(O)C1O (stereo partly drawn) | · | -2.1 | · | ·
Cc1ccc(S(=O)(=O)N2[C@@H](c3ccc(F)cc3)C(C(=O)O)=CC[C@H]2c2ccc(Cl)cc2)cc1 | 5.4 | -4.5 | -20.6 | 0.1
O=C(Nc1ccccc1-c1nc2ccccc2s1)c1cccnc1Cl | 2.5 | 24.4 | -14.6 | 10.9*
CCc1ccc(-c2nc(CSCC(=O)N3CCN(c4ccccn4)CC3)c(C)o2)cc1 | 4.1 | 6.8 | 83.8* | -1.9
CO[C@H]1/C=C/O[C@@]2(C)Oc3c(C)c(O)c4c(O)c(c(C=NN5CCN(C)CC5)c(O)c4c3C2=O)NC(=O)/C(C)=C\C=C\C(C)[C@H](O)[C@@H](C)[C@@H](O)[C@@H](C)[C@@H](OC(C)=O)[C@@H]1C (stereo partly drawn) | · | -2.4 | · | ·
C/C=C(\C)C(=O)OC1[C@H](OC(C)=O)C2(CO)C(CC1(C)C)C1=CCC3C4(C)CCC(O[C@@H]5O[C@H](C(=O)O)[C@@H](O[C@@H]6O[C@H](CO)[C@@H](O)[C@H](O)[C@H]6O)[C@H](O)[C@H]5O[C@H]5O[C@H](CO)[C@@H](O)[C@H](O)[C@H]5O)[C@](C)(CO)C4CCC3(C)[C@]1(C)C[C@H]2O (stereo partly drawn) | · | · | 105.8* | ·
Cc1ccc(S(=O)(=O)N2[C@@H](c3ccc(Cl)cc3)C(C(=O)O)=CC[C@H]2c2cccc(Cl)c2)cc1 | 1.3 | -1.8 | -16.7 | 0.0
CCCNC(=O)N1[C@@H](CO)[C@H](c2ccc(C3=CCCC3)cc2)[C@@H]1CN(CC)S(=O)(=O)c1ccccc1[N+](=O)[O-] | · | 1.8 | · | ·
CCn1c(C)nc2cc(-c3nc4n(n3)Cc3ccccc3-4)ccc21 | 2.4 | · | 97.2* | ·
CCCCN1/C(=C/c2ccc3ccccc3[n+]2CC)Sc2ccccc21 | · | · | 80.0* | ·
Cc1cn(S(=O)(=O)c2ccc(Br)c3ccccc23)cn1 | 31.0* | · | · | ·
SMILES | NR2E3 ag-1 | NR1D1 modulator | NR2E3 ag-2 | PG9 Ab binder
Cc1ccc(-c2nc3ncccn3c2NC(=O)c2cccc(C)c2)cc1 | · | -1.9 | · | ·
CO[C@@]1(NC(=O)C(C(=O)O)c2ccc(O)cc2)C(=O)N2C(C(=O)O)=C(CSc3nnnn3C)CO[C@@H]21 (stereo partly drawn) | · | -3.9 | · | ·
CN1C2CC(OC(=O)[C@H](CO)c3ccccc3)C[C@H]1[C@H]1OC21 (stereo partly drawn) | · | -8.1 | · | ·
COC(=O)c1c(C)oc2ccc(N(C(=O)c3ccncc3)S(=O)(=O)c3ccccc3)cc12 | -1.4 | 3.5 | 70.5* | -2.5
Cc1cc2c(c(=O)o1)[C@@]1(C(=O)N(C)c3ccccc31)C1=C(CC(C)(C)OC1=O)O2 | · | -2.8 | · | 0.4
CN(C(=O)c1cccc(NC(=O)Cc2ccc(NC(=O)C3CCCN(C(=O)C4CC4)C3)cc2)c1)C1CCCC1 (stereo not drawn) | · | 1.3 | -11.1 | -2.2
CCc1ccc(S(=O)(=O)/N=C2/C=C(Sc3ncn[nH]3)C(=O)c3ccccc32)cc1 | 5.8 | · | 99.9* | ·
O=C(CCCCCn1c(=S)[nH]c2cc3c(cc2c1=O)OCO3)N1CCN(C(=O)c2ccco2)CC1 | -93.0 | -1.4 | -15.6 | 11.8*
CCN(c1ccccc1)S(=O)(=O)c1ccc(Cl)c(C(=O)Nc2ccncc2)c1 | · | -1.9 | 18.7 | -0.3
COc1cccc(NC(=O)C2(C)CCN2Cc2ccccc2OC(F)F)c1 (stereo not drawn) | · | 1.7 | -20.8 | -1.1
Cc1ccc(Cl)cc1NC1=C/C(=N\S(=O)(=O)c2cccs2)c2ccccc2C1=O | 9.2 | 3.2 | 79.0*! | -2.4
CCOc1ccc(CCNC(=O)CCOc2cc(C)ccc2C)cc1OCC | 2.7 | -1.4 | -25.9 | 0.4
Cc1ccc(-n2nnnc2CNC(=O)C(=O)c2c[nH]c3ccccc23)cc1C | · | 7.3 | -42.4 | 1.5
COc1ccc(CS(=O)(=O)/C(Cl)=C(/Cl)C(=O)Nc2ccc(OC)nc2)cc1 | -3.3 | · | 73.7* | ·
CC(=O)Nc1ccc(NS(=O)(=O)c2ccc(-c3cnc(C4CC4)o3)cc2)cc1 | -1.5 | -3.0 | -0.2 | 0.0
COc1ccc2oc(=O)c(-c3nc(C)cs3)cc2c1 | 3.1 | 1.6 | -64.9 | 13.5*
CCCOc1ccc(-c2nc(CSCC(=O)NC3CC3)c(C)o2)cc1 | · | 2.6 | · | ·
C#Cc1ccc([C@@H]2C=C(C(=O)N3CCN(Cc4ccccc4)CC3)O[C@H](OCCCCO)C2)cc1 | -1.4 | · | 75.4* | ·
